From article PMC6687308 (Journal of natural products, 2017)
Entries after “also recorded” stand apart in the source; their conditions may differ. Read-outs that look alike come from different tables or passages of the source.

How the values were obtained:
[1] = tested on: TRPM2-overexpressing HEK293 cells; assay type: cell-based
[2] = target: human TRPM2 (Homo sapiens, UniProt O94759); assay type: cell-based; details: for TRPM2 current amplitudes at fivefold higher concentration: fivefold higher concentrations
Chain of human TRPM2 (O94759 whole entry): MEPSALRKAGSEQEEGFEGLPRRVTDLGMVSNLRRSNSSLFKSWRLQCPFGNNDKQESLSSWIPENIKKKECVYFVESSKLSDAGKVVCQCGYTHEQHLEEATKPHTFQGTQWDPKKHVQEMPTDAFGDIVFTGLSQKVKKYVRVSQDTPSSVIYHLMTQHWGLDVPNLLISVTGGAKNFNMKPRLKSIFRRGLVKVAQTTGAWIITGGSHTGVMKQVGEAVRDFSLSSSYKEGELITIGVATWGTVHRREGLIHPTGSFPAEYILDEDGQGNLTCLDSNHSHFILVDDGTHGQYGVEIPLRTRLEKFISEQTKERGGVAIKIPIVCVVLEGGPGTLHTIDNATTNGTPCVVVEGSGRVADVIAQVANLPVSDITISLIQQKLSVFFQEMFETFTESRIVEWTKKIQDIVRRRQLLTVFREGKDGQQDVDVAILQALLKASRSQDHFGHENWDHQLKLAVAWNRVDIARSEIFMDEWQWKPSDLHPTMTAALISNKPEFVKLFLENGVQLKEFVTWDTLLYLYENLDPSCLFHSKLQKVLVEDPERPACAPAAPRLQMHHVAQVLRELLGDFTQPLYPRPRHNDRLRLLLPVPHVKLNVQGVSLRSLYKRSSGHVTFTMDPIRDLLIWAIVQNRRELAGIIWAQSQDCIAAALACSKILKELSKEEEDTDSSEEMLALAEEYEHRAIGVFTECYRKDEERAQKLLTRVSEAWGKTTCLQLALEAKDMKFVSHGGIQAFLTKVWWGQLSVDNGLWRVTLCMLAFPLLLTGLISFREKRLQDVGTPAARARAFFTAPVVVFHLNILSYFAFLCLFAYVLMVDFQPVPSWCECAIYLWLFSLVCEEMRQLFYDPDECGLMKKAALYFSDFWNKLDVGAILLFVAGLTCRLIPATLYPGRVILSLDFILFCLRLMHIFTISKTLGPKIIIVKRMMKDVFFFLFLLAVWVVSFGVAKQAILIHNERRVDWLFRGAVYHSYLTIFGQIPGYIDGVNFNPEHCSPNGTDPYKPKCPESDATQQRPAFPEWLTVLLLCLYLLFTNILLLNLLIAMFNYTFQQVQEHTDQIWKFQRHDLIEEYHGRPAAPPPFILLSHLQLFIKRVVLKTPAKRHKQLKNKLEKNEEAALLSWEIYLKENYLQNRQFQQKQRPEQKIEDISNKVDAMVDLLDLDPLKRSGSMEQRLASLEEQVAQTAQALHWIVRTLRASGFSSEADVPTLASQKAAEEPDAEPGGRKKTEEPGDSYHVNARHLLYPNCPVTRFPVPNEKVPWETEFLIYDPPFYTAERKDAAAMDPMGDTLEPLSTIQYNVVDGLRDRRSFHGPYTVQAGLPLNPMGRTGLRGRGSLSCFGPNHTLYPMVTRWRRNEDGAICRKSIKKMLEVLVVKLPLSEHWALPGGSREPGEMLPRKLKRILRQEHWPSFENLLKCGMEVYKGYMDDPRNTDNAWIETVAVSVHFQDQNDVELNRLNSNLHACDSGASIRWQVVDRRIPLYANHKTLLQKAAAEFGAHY

[3] = tested on: TRPM2; details: with preincubation; cited from earlier work
[4] = target: endogenous TRPM4 (Homo sapiens, UniProt Q8TD43); test: Whole-cell patch clamp of endogenous TRPM4-like currents in Jurkat T lymphocytes; assay type: cell-based; details: 500 nM
Summary of the method: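 Jurkat T cells were incubated with 500 nM test compound or none in standard external solution before whole-cell recording. Recordings were made within the first 60 min of incubation. Pipette: Cs-glutamate-based solution with intracellular Ca2+ clamped to 2 μM. Ramps ran −100 to +100 mV (50 ms, 0.5 Hz) from 0 mV, at 21–25 °C. Currents were extracted at −80 mV.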

[5] = tested on: INS-1 cells; test: Appearance of INS-1 cells during exposure in patch-clamp sessions; assay type: cell-based, rat
Summary of the method: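 Rat insulinoma INS-1 cells were grown at 37 °C, 5% CO2 in RPMI with 10% FBS. During whole-cell patch-clamp sessions at 21–25 °C, cells were held in standard external Ringer's solution with continual exposure to the test compound.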

[6] = target: mouse TRPM7 (Mus musculus, UniProt Q923J1); test: Whole-cell patch clamp of TRPM7 currents in tetracycline-inducible HEK293 cells; assay type: cell-based; details: +80 mV, 200 s
Summary of the method: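 Tetracycline-inducible HEK293 cells carrying FLAG-murine TRPM7 were induced with 1 μg/mL tetracycline 5–22 h beforehand. Cells were then incubated 15 min in culture medium with 100 nM, 500 nM or 2 μM test compound. Pipette: 140 mM K-glutamate with 10 mM BAPTA. Ramps ran −100 to +100 mV at 0.5 Hz, 21–25 °C. Amplitudes, not capacitance-corrected, were taken at +80 mV and 200 s, normalized, and fitted for IC50 and Hill coefficient.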

[7] = target: CRAC (Orai1/STIM1) (Homo sapiens, UniProt Q96D31); assay type: cell-based; details: 2 μM, 30–60 min exposure
Chain of CRAC (Orai1/STIM1) (Q96D31 whole entry, species assumed): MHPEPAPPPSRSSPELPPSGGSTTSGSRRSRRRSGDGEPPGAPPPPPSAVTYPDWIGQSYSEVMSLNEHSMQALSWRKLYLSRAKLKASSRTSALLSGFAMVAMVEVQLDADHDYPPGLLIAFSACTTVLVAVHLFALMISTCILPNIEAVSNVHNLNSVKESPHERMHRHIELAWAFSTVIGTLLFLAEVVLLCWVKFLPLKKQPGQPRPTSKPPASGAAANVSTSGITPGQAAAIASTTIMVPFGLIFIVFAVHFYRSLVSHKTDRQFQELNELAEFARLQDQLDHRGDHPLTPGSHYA
Chain of CRAC (Orai1/STIM1) (Q13586 23-685 partner, species assumed): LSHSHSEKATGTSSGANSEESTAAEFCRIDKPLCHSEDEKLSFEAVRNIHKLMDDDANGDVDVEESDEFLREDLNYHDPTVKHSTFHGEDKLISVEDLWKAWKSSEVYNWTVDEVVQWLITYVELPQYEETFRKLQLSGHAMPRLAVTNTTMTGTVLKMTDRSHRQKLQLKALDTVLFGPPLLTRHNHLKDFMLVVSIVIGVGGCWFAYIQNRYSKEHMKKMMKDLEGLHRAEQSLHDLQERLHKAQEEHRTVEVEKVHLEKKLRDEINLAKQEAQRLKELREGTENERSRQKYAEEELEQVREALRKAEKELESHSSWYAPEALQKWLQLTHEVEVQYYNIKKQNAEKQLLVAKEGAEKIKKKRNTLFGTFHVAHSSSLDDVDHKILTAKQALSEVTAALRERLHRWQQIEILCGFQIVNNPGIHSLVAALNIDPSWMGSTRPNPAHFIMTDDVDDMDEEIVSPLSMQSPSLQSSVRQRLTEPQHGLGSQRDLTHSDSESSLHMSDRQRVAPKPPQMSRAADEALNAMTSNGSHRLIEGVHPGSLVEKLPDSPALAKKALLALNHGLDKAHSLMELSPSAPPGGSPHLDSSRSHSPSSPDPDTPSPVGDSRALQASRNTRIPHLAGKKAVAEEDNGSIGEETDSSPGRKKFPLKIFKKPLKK
Summary of the method: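 HEK293 cells stably expressing STIM1 were transiently transfected with CRACM1-pIRES2-EGFP and patched 24–48 h later, with EGFP identifying cotransfected cells. External solution contained 10 mM CaCl2 and 10 mM TEA-Cl (pH 7.2, 300 mOsm). Ramps ran −150 to +150 mV over 50 ms. Bath solution was control or supplemented with test compound. Current–voltage relationships were taken at 100 s.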

[8] = target: endogenous TRPM2 (Rattus norvegicus, UniProt E9PTA2); assay type: cell-based
Chain of endogenous TRPM2 (E9PTA2 whole entry): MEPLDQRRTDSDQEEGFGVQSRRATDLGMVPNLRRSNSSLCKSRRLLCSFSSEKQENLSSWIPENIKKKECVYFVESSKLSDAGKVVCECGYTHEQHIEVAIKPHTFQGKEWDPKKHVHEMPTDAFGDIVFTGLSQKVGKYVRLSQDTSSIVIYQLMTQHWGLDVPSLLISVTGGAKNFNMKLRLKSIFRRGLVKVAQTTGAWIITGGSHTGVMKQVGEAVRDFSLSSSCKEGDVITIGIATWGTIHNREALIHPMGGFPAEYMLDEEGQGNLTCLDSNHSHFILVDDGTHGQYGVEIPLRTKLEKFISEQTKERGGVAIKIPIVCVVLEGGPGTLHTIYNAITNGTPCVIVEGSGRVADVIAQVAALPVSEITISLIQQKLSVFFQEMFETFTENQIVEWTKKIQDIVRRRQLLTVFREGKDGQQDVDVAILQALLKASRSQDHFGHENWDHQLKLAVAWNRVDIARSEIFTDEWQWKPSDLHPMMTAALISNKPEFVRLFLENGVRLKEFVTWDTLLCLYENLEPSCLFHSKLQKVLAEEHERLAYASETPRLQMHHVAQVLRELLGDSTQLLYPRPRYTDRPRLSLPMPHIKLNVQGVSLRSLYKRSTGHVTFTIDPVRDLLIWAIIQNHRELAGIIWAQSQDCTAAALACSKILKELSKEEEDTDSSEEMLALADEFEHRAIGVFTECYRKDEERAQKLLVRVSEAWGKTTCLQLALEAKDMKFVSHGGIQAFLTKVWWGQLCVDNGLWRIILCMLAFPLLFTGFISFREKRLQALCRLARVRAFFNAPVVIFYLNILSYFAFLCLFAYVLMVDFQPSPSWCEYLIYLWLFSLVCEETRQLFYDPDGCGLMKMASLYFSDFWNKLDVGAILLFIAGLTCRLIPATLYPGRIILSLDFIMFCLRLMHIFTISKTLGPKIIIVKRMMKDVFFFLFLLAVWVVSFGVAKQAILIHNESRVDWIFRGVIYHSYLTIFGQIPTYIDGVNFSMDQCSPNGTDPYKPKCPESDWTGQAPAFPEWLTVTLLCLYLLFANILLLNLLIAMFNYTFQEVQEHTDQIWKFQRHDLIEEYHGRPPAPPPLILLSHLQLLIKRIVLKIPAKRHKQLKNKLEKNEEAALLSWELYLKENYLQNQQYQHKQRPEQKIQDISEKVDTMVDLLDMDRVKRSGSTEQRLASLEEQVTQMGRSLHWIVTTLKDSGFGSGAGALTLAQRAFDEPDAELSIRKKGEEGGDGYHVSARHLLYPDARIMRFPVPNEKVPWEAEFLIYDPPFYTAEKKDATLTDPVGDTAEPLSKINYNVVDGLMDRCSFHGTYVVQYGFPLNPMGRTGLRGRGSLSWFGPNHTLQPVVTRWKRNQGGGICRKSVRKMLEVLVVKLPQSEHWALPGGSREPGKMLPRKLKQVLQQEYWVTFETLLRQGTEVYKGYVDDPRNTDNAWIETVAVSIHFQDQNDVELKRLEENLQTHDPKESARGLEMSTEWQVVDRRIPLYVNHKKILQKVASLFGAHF
Summary of the method: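 INS-1 cells (RPMI, 10% FBS) were held in standard external Ringer's (pH 7.2) containing the test compound. Whole-cell currents were recorded during the first 60 min, at 21–25 °C. Pipette: 140 mM Cs-glutamate, unbuffered Ca2+, ADPR 100 or 500 μM. Ramps ran −100 to +100 mV (50 ms, 0.5 Hz). Amplitudes at −80 mV and 50 s were expressed as percent inhibition of control and fitted for IC50 and Hill coefficient.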

[9] = target: TRPV1 (Rattus norvegicus, UniProt O35433); assay type: cell-based; details: 500 nM, 10 μM capsaicin
Chain of TRPV1 (O35433 whole entry): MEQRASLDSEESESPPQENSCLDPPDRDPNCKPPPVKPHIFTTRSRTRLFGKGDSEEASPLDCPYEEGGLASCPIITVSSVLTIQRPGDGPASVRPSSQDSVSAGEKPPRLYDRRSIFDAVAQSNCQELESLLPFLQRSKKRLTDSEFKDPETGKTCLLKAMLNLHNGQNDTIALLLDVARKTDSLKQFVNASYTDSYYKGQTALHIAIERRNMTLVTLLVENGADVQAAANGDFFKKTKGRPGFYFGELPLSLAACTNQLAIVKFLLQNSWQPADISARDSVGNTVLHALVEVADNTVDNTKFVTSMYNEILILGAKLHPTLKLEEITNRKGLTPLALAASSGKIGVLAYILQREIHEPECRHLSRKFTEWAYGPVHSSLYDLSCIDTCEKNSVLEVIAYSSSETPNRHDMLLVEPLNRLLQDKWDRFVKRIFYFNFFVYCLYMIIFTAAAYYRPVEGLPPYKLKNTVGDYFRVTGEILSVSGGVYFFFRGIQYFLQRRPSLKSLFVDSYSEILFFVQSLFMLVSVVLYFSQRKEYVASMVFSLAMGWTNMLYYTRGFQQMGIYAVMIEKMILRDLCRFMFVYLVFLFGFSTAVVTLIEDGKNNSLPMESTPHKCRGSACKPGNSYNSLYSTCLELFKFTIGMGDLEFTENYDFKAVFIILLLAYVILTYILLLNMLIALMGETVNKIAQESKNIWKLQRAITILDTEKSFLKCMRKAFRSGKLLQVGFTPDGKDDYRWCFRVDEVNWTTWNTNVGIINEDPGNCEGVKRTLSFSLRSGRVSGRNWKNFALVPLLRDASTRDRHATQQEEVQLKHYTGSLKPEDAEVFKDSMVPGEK
Summary of the method: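 INS-1 cells were incubated with 500 nM test compound or none in standard external Ringer's solution before whole-cell patch clamp at 21–25 °C. Pipette: 140 mM Cs-glutamate, 8 NaCl, 1 MgCl2, 10 HEPES (pH 7.2), with Ca2+ left unbuffered. Ramps ran −100 to +100 mV over 50 ms at 0.5 Hz from a 0 mV holding potential. Amplitudes were taken at −80 mV.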

O=c1[nH]c2ccccc2n1C1CCN(Cc2ccc(-c3nc4cc5[nH]cnc5cc4nc3-c3ccccc3)cc2)CC1 [Akt inhibitor VIII, 1,3-dihydro-1-(1-((4-(6-phenyl-1H-imidazo[4,5-g]quinoxalin-7-yl)phenyl)methyl)-4-piperidinyl)-2H-benzimidazol-2-one]
Effect on cell viability at fivefold higher concentration [1]: affected cell viability | Effect on TRPM2-mediated currents ([2]; 200 nM, 60 min preincubation, 500 μM ADPR): failed to affect | TRPM2 current amplitudes at fivefold higher concentration ([2]; data not shown): comparable to control cells

O=C1NCCc2c(OCCCCN3CCCCC3)cccc21 [DPQ, 3,4-dihydro-5-[4-(1-piperidinyl)butoxyl]-1(2H)-isoquinolinone]
Effect on TRPM2-mediated currents (ADPR in pipet) ([2]; PARP-1 inhibitors, 100 μM ADPR, first 60 min): did not affect

COc1cc(/C=C/C(=O)CC(=O)/C=C/c2ccc(O)c(OC)c2)ccc1O [curcumin]
Concentration range blocking TRPM2 currents [3]: low nanomolar range

O=C(O)CC[C@@H](Cc1ccc(OCc2ccccc2)cc1)NC(=O)CCCCCCc1ccccc1 [sPLA2 inhibitor, 5-(4-benzyloxyphenyl)-4S-(7-phenylheptanoylamino)pentanoic acid]
Cell death during a 1 h recording session ([1]; 5–10-fold higher concentrations, data not shown): significant cell death | Effect on TRPM2-mediated currents ([2]; 5 μM, 100 μM ADPR): lack of effect

CC(=O)O[C@H]1C[C@@H]2[C@@]3(C)CCCC(C)(C)[C@@H]3CC[C@@]2(C)[C@@H]2CC=C(C=O)[C@H](C=O)[C@@]12C [scalaradial]
Effect on TRPM4 current [4]: without affecting the current; also recorded: failed to inhibit | Time cells appeared healthy with continual exposure ([5]; 500 nM and lower concentrations): at least 1 h | Condition of INS-1 cells ([5]; 2 μM): rapidly deteriorated | Hill coefficient of TRPM7 concentration-response fit [6]: 2 | Effect on CRAC currents [7]: no significant inhibition; also recorded: did not significantly affect; also recorded: failed to inhibit | Effect on ADPR-induced currents ([8]; 0.5–2.0 μM): largely abolished | Hill coefficient of INS-1 TRPM2 dose-response fit ([8]; −80 mV, 50 s): 4 | Effect on TRPV1 current [9]: does not inhibit; also recorded: failed to inhibit | Incubation time to reach full potency (full onset) of TRPM2 inhibition ([2]; 2 μM scalaradial): ~ 20 min | Effect of acute application on TRPM2 currents ([2]; 2 μM, acute application): did not significantly affect | Hill coefficient of TRPM2 concentration-response fit ([2]; 30–60 min incubation, −80 mV, 100 s): 1.3 | Time dependency of TRPM2 inhibition when added internally ([2]; added to the cell internally, data not shown): not affected | Time to recovery of TRPM2 currents after drug removal ([2]; after 60 min incubation in 2 μM): ≤ 5 min

COC[C@H]1OC(=O)c2coc3c2[C@@]1(C)C1=C(C3=O)[C@@H]2CCC(=O)[C@@]2(C)C[C@H]1OC(C)=O [wortmannin]
Effect on cell viability at fivefold higher concentration ([1]; fivefold higher concentrations, cell rounding, granule formation, blebbing, data not shown): affected cell viability | Effect on TRPM2-mediated currents ([2]; 20 nM, 60 min preincubation, 500 μM ADPR): failed to affect | TRPM2 current amplitudes at fivefold higher concentration ([2]; data not shown): comparable to control cells
